ChEMBL document CHEMBL1137523, “Efficient one-pot synthesis of biologically active polysubstituted aromatic amines” (Bioorg Med Chem, 2007)
In brackets after ≈: the same amount, converted by molar mass. Activity calls are given as the source filed them. No cut-off for these calls is given here.

Columns and labels:
L929 [1] = assay: Growth inhibition of mouse L929 cells after 5 days by MTT assay; type: functional, cell-based; settings: L929, 120 h
In short: (§1)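 L-929 cells (DSMZ) were grown in DME with 10% newborn calf serum at 37 °C, 10% CO2, in humid air. In microtiter plates, a suspension of 50,000 cells/mL was added to a serial dilution of inhibitor (2:1 cell suspension to dilution). Metabolic activity per well was read by MTT after 5 days.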

Potorous tridactylus = assay: Effect on cell morphology in PtK2 potoroo cells assessed as changes in morphology at 50 ug/mL after 18 hrs
L929 [2] = assay: Growth inhibition of mouse L929 cells below 40 ug/mL after 5 days by MTT assay; type: functional, cell-based; in short: as §1

Compound | IC50 (L929 [1]) | Activity (Potorous tridactylus) | Activity (L929 [2])
Cc1ccc(N(Cc2ccccc2)CC(C)C)cc1 | 5 µg/mL (≈ 19.7 µM) | Active | –
Cc1ccc(NCc2ccccc2)cc1 [N-BENZYL-4-METHYLANILINE] | > 40 µg/mL | – | inactive
COc1ccc(N(Cc2ccc([N+](=O)[O-])cc2)Cc2ccccc2OC)cc1 | > 40 µg/mL | – | –
COc1ccc(NCc2ccc([N+](=O)[O-])cc2)cc1 | > 40 µg/mL | – | –
COc1ccc(NC(C)c2ccco2)cc1 (stereo unspecified) | 40 µg/mL (≈ 184 µM) | – | –
c1ccc(CNc2ccccn2)cc1 | 35 µg/mL (≈ 190 µM) | – | –
COc1ccc(N(Cc2ccccc2)Cc2ccccc2)cc1 | 12 µg/mL (≈ 39.6 µM) | – | –
COc1ccc(NCc2ccccc2OC)cc1 | 25 µg/mL (≈ 103 µM) | – | –
COc1ccc(N(Cc2ccc([N+](=O)[O-])cc2)CC(C)C)cc1 | > 40 µg/mL | – | inactive
CCCCCCCCCNc1ccc(OC)cc1 | 12 µg/mL (≈ 48.1 µM) | – | –
COc1ccc(N(Cc2ccccc2OC)CC(C)C)cc1 | 15 µg/mL (≈ 50.1 µM) | – | –
COc1ccc(NC(C)c2ccsc2)cc1 (stereo unspecified) | 30 µg/mL (≈ 129 µM) | – | –
COc1ccc(N(CC(C)C)CC(C)C)cc1 | 25 µg/mL (≈ 106 µM) | – | –
O=[N+]([O-])c1cc(O)ccc1NCc1ccccc1 | 9 µg/mL (≈ 36.8 µM) | Active | –
CCCCCCCCCN(CC(C)C)c1ccc(OC)cc1 | 20 µg/mL (≈ 65.5 µM) | – | –
COc1ccc(CNc2ccc(O)c([N+](=O)[O-])c2)cc1 | 20 µg/mL (≈ 72.9 µM) | – | –
O=C(O)Cc1ccc(NCc2ccccc2)cc1 | > 40 µg/mL | – | –
COc1ccc(NC(C)c2ccccc2)cc1 (stereo unspecified) | 30 µg/mL (≈ 132 µM) | – | –
COc1ccc(N(Cc2ccccc2)CC(C)C)cc1 | 10 µg/mL (≈ 37.1 µM) | – | –
COc1ccc(NCC(C)C)cc1 | > 40 µg/mL | – | inactive
CC(=O)c1ccc(NCc2ccccc2)cc1 | 22 µg/mL (≈ 97.7 µM) | – | –
COc1ccc(N(Cc2ccccc2)Cc2ccc([N+](=O)[O-])cc2)cc1 | > 40 µg/mL | – | –
Cc1ccc(N(Cc2ccccc2)Cc2ccccc2)cc1 | 11 µg/mL (≈ 38.3 µM) | – | –
COc1ccc(N(Cc2ccccc2)Cc2ccccc2OC)cc1 | > 40 µg/mL | – | inactive
Cc1ccc(N(CC(C)C)CC(C)C)cc1 | 13 µg/mL (≈ 59.3 µM) | – | –
